We go through 9 compounds from ChEMBL document CHEMBL2434934, “Multicomponent synthesis and anticonvulsant activity of monocyclic 2,6-diketopiperazine derivatives” (Med Chem Res, 2013).

For data set [1], the system named is Mus musculus. The experiment in a line: Anticonvulsant activity in albino mouse assessed as protection against subcutaneous metrazole-induced seizures at 100 mg/kg, ip after 0.5 to 4 hrs. The class given is functional, organism-based. Details: dose 100 mg/kg. In a few lines: (§1)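 Mice were dosed ip at 30, 100 or 300 mg/kg and tested at two or more time points. Protection meant absence of clonic seizures lasting at least 5 s, scored as number protected/number tested.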

The test system of data set [2] is Mus musculus. Description: Anticonvulsant activity in albino mouse assessed as protection against maximal electroshock-induced seizures at 300 mg/kg, ip after 0.5 hrs. The class given is functional, organism-based. Details: dose 300 mg/kg. In a few lines:
(§2)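 A 0.2 s electrical stimulus of 50 mA was applied to mice through corneal electrodes primed with an electrolyte solution containing an anesthetic. This followed ip dosing at 30, 100 or 300 mg/kg, with testing at two or more time points. Protection meant abolition of the hindlimb tonic extensor component, scored as number protected/number tested.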
Background: In the maximal electroshock model the usual endpoint is tonic extension of the hind limbs.

In data set [3] the test system is Mus musculus. Description: Anticonvulsant activity in albino mouse assessed as protection against subcutaneous metrazole-induced seizures at 30 mg/kg, ip after 0.5 to 4 hrs. Format: functional, organism-based. Also noted: dose 30 mg/kg. In outline: as §1
Data set [4] deals with Mus musculus. The experiment in a line: Anticonvulsant activity in albino mouse assessed as protection against maximal electroshock-induced seizures at 300 mg/kg, ip after 4 hrs. The class given is functional, organism-based. Also noted: dose 300 mg/kg. In a few lines: as §2
Data set [5] has as its system Mus musculus. The experiment in a line: Anticonvulsant activity in albino mouse assessed as protection against subcutaneous metrazole-induced seizures at 300 mg/kg, ip after 0.5 to 4 hrs. Format: functional, organism-based. Also noted: dose 300 mg/kg. In outline:
as §1

Data set [6] deals with Mus musculus. Description: Neurotoxicity in albino mouse at 300 mg/kg, ip after 4 hrs by rotarod test. Also noted: dose 300 mg/kg, route intraperitoneal. As to conditions: in vivo. The class given is toxicity, organism-based. In a few lines:
(§3)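 Mice received the compound ip and were tested at intervals of 0.25 to 4 h after dosing. Neurological impairment was scored as inability to keep equilibrium on a rod rotating at 6 rpm for a given time. The footnotes also record inability to grasp the rod and loss of righting reflex. Results were expressed as number toxic/number tested.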
For orientation: In the rotarod test animals must keep their balance on a rotating rod.

Data set [7] concerns Mus musculus. The experiment in a line: Neurotoxicity in albino mouse at 30 mg/kg, ip after 0.5 to 4 hrs by rotarod test. The class given is toxicity, organism-based. Also noted: dose 30 mg/kg, route intraperitoneal. To be noted: in vivo. In a few lines:
as §3

In data set [8] the test system is Mus musculus. Description: Anticonvulsant activity in albino mouse assessed as protection against maximal electroshock-induced seizures at 100 mg/kg, ip after 0.5 to 4 hrs. The class given is functional, organism-based. Also noted: dose 100 mg/kg. In outline:
as §2

Data set [9] relates to Mus musculus. The experiment in a line: Anticonvulsant activity in albino mouse assessed as protection against maximal electroshock-induced seizures at 30 mg/kg, ip after 0.5 to 4 hrs. Format: functional, organism-based. Also noted: dose 30 mg/kg. In a few lines: as §2
For data set [10], the system named is Mus musculus. The experiment in a line: Neurotoxicity in albino mouse at 100 mg/kg, ip after 0.5 to 4 hrs by rotarod test. To be noted: in vivo. The class given is toxicity, organism-based. Also noted: dose 100 mg/kg, route intraperitoneal. In outline:
as §3

Data set [11] concerns Mus musculus. Description: Neurotoxicity in albino mouse at 30 mg/kg, ip after 2 hrs by rotarod test. Format: toxicity, organism-based. Details: dose 30 mg/kg, route intraperitoneal. To be noted: in vivo. In outline: as §3
Data set [12] deals with Mus musculus. Description: Anticonvulsant activity in albino mouse assessed as protection against maximal electroshock-induced seizures at 30 mg/kg, ip after 2 hrs. The class given is functional, organism-based. Details: dose 30 mg/kg. In a few lines:
as §2

The subject of data set [13] is Mus musculus. The experiment in a line: Neurotoxicity in albino mouse at 300 mg/kg, ip after 2 hrs by rotarod test. Format: toxicity, organism-based. Also noted: dose 300 mg/kg, route intraperitoneal. To be noted: in vivo. In outline: as §3
For data set [14], the system named is Mus musculus. The experiment in a line: Anticonvulsant activity in albino mouse assessed as protection against maximal electroshock-induced seizures at 300 mg/kg, ip after 2 hrs. Details: dose 300 mg/kg. Format: functional, organism-based. In a few lines:
as §2

The subject of data set [15] is Mus musculus. Description: Anticonvulsant activity in albino mouse assessed as protection against maximal electroshock-induced seizures at 100 mg/kg, ip after 2 hrs. The class given is functional, organism-based. Details: dose 100 mg/kg. In a few lines: as §2
For data set [16], the system named is Mus musculus. The experiment in a line: Neurotoxicity in albino mouse at 100 mg/kg, ip after 2 hrs by rotarod test. Format: toxicity, organism-based. Also noted: dose 100 mg/kg, route intraperitoneal. As to conditions: in vivo. In a few lines:
as §3

The subject of data set [17] is Mus musculus. Description: Anticonvulsant activity in albino mouse assessed as protection against 6 Hz psychomotor seizure at 100 mg/kg, ip after 0.5 to 2 hrs. Also noted: dose 100 mg/kg. The class given is functional, organism-based. In outline: (§4)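 Mice given 100 mg/kg ip and tested at intervals between 0.25 and 4 h. A constant-current device delivered corneal stimulation at 32 mA as 0.2 ms monopolar rectangular pulses at 6 Hz for 3 s. Mice were restrained during stimulation, then released into an observation cage. The readout was protection against the psychomotor seizure (stunned posture, forelimb clonus, Straub tail), scored as number protected/number tested.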

Data set [18] has as its system Mus musculus. The experiment in a line: Neurotoxicity in albino mouse at 100 mg/kg, ip after 0.5 to 2 hrs by rotarod test. Format: toxicity, organism-based. Also noted: dose 100 mg/kg, route intraperitoneal. To be noted: in vivo. In outline: as §3
Data set [19] has as its system Mus musculus. Description: Neurotoxicity in albino mouse at 300 mg/kg, ip after 0.5 hrs by rotarod test. As to conditions: in vivo. Format: toxicity, organism-based. Also noted: dose 300 mg/kg, route intraperitoneal. In a few lines:
as §3

Data set [20] relates to Mus musculus. Description: Anticonvulsant activity in albino mouse assessed as protection against 6 Hz psychomotor seizure at 100 mg/kg, ip after 0.25 to 0.5 hrs. The class given is functional, organism-based. Also noted: dose 100 mg/kg. In outline: as §4
Data set [21] relates to Mus musculus. Description: Neurotoxicity in albino mouse assessed as loss of righting reflex at 300 mg/kg, ip after 0.5 hrs by rotarod test. Format: toxicity, organism-based. Details: dose 300 mg/kg, route intraperitoneal. To be noted: in vivo. In outline: as §3
For data set [22], the system named is Mus musculus. Description: Anticonvulsant activity in albino mouse assessed as protection against 6 Hz psychomotor seizure at 100 mg/kg, ip after 1 to 4 hrs. Format: functional, organism-based. Also noted: dose 100 mg/kg. In outline: as §4
In data set [23] the test system is Mus musculus. The experiment in a line: Neurotoxicity in albino mouse at 100 mg/kg, ip after 0.25 to 4 hrs by rotarod test. The class given is toxicity, organism-based. Also noted: dose 100 mg/kg, route intraperitoneal. As to conditions: in vivo. In outline:
as §3

Activity calls are given as the source filed them. No cut-off for these calls is given here.

Take `CC[C@H](C)[C@@H]1N[C@@H](c2ccccc2)C(=O)NC1=O`: the outcome in the data set with Mus musculus [1], in the data set with Mus musculus [2], in the data set with Mus musculus [3], in the data set on Mus musculus [4], in the data set on Mus musculus [5] and in the data set with Mus musculus [8] was inactive. Moreover, the outcome in the data set with Mus musculus [9] was inactive. Besides, the Activity result in the data set on Mus musculus [6], in the data set with Mus musculus [7] and in the data set on Mus musculus [10] was “Non-toxic” throughout.

On to `O=C1NC(=O)[C@@H](c2ccccc2)N[C@H]1c1ccccc1`, for which the Activity result with Mus musculus [11], in the data set with Mus musculus [13] and with Mus musculus [16] was “Non-toxic” throughout. For the same compound, the outcome in the data set on Mus musculus [12], in the data set on Mus musculus [14] and in the data set on Mus musculus [15] was inactive.

As to `O=C1NC(=O)[C@H](c2ccccc2)N[C@H]1c1ccccc1`, the Activity entry is on record as “Non-toxic” with Mus musculus [11], “Toxic” in the data set on Mus musculus [13] and “Non-toxic” in the data set with Mus musculus [18]. For the same compound, the outcome in the data set with Mus musculus [12] and in the data set with Mus musculus [17] was inactive. Besides, the outcome in the data set on Mus musculus [14] was Active.

With `O=C1CN(Cc2ccccc2)C(c2ccccc2)C(=O)N1` (racemic), the Activity result in the data set on Mus musculus [11], with Mus musculus [13] and in the data set with Mus musculus [16] was “Non-toxic” in each case. For the same compound, the outcome with Mus musculus [12] and in the data set on Mus musculus [15] was inactive.

For the compound `O=C1NC(=O)[C@H](c2ccccc2)N[C@H]1Cc1ccccc1`, the result with Mus musculus [1], with Mus musculus [3], in the data set on Mus musculus [4], with Mus musculus [5], in the data set on Mus musculus [8] and with Mus musculus [9] was inactive. For the same compound, the Activity result in the data set on Mus musculus [19], in the data set on Mus musculus [6], in the data set with Mus musculus [7] and with Mus musculus [10] was “Non-toxic” throughout. Further, the result with Mus musculus [2] was Active.

In the case of `CC(C)[C@@H]1N[C@@H](c2ccccc2)C(=O)NC1=O`, the outcome with Mus musculus [1], in the data set on Mus musculus [22], in the data set on Mus musculus [3], in the data set with Mus musculus [4], in the data set with Mus musculus [5] and in the data set on Mus musculus [9] was inactive. Besides, the result with Mus musculus [20] and with Mus musculus [2] was Active. The Activity entry with Mus musculus [21] is given as “Toxic”; with Mus musculus [6], “Non-toxic”; with Mus musculus [7], “Non-toxic”; with Mus musculus [10], “Non-toxic”; in the data set with Mus musculus [23], “Non-toxic”.

For `CC(C)[C@@H]1N[C@H](c2ccccc2)C(=O)NC1=O`, the outcome in the data set with Mus musculus [1], in the data set on Mus musculus [3], in the data set on Mus musculus [4], in the data set with Mus musculus [5], with Mus musculus [8] and in the data set on Mus musculus [9] was inactive. Besides, the outcome with Mus musculus [2] was Active. For the same compound, the Activity result in the data set with Mus musculus [6], in the data set with Mus musculus [7] and in the data set on Mus musculus [10] was “Non-toxic” each time.

Regarding `O=C1CN(c2ccccc2)C(c2ccccc2)C(=O)N1` (racemic), the result in the data set with Mus musculus [1], in the data set with Mus musculus [2], in the data set with Mus musculus [3], with Mus musculus [4], in the data set on Mus musculus [5] and with Mus musculus [8] was inactive. The outcome with Mus musculus [9] was inactive. In addition, the Activity result with Mus musculus [19], with Mus musculus [6], in the data set on Mus musculus [7] and with Mus musculus [10] was “Non-toxic” throughout.

Consider `CC(C)C[C@@H]1N[C@@H](c2ccccc2)C(=O)NC1=O`, for which the outcome in the data set with Mus musculus [1], in the data set with Mus musculus [3], with Mus musculus [4], in the data set with Mus musculus [5], in the data set on Mus musculus [8] and in the data set on Mus musculus [9] was inactive. Moreover, the result in the data set on Mus musculus [2] was Active. The Activity result in the data set with Mus musculus [6], with Mus musculus [7] and with Mus musculus [10] was “Non-toxic” each time.
